The source of these data is publication PMC12466149 (eBioMedicine, 2025).

The structures appear in SMILES notation. Entries after “also recorded” stand apart in the source; their conditions may differ.

The subject of one series is SH-SY5Y APPSWE cells. The experiment in a line: Mitochondrial stress test. To be noted: rotenone 256 nM. The format is cell-based, human. The method in brief:
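For SH-SY5Y cells stably expressing APPSWE, cells were held 1 h at 37 °C without CO2 in XF DMEM pH 7.4 (1 mM pyruvate, 2 mM glutamine, 10 mM glucose). OCR was recorded basally, then after oligomycin A and FCCP (each titrated over 0.5–3 μM) and 0.5 μM rotenone plus 0.5 μM antimycin A. Hoechst (5 μM final) was used for cell-count normalisation. SRC = maximal minus basal OCR.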

In series [1] the test system is MC65 Tet-On cells. Nature of the series: Real-time respirometry. The series is classed as cell-based, human.
In series [2] the test system is mitochondrial complex I (mtCI). The experiment in a line: mtCI activity in isolated brain mitochondria. To be noted: 1 μM rotenone. The series is classed as biochemical, mouse. The method in brief:
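Mouse brain mitochondria isolated by differential centrifugation (5900×g 4 min, then 12,000×g 10 min, 4 °C) in mannitol/sucrose/HEPES-Tris/EGTA medium, pH 7.4, with BSA and 0.02% digitonin. Complex I activity measured spectrophotometrically at 25 °C as oxidation of 0.15 mM NADH at 340 nm. Buffer: sucrose/Tris-HCl pH 7.5/KCl with 10 μM cytochrome c, 40 μg/ml alamethicin and 1 mM MgCl2.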

Series [3] concerns MC65 Tet-Off cells (Aβ expressed). Nature of the series: Protection against Aβ toxicity in MC65 Tet-Off cells. The series is classed as cell-based, human. To be noted: any concentration of rotenone; data not shown. In a few lines: (§1)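 MC65 human neuroblastoma cells in high-glucose DMEM with 10% FBS, 1 mM pyruvate and nonessential amino acids, 5% CO2, 37 °C. Tet-Off (Aβ expressed) cells got test compound at 2 nM–5 μM, optionally after 30 min pretreatment with 32 nM rotenone. Tet-On cells got vehicle or 32 nM rotenone. Viability at 3 days by MTT: 0.25 mg/ml, 4 h at 37 °C, solubilised in HCl/isopropanol, read at 570 nm. Tet-On vehicle set as 100%.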

Series [4] concerns MC65 Tet-On cells. The experiment in a line: Cytotoxicity in MC65 Tet-On cells. The format is cell-based, human. To be noted: 32 nM rotenone. The method in brief: as §1

As for `C=C(C)[C@H]1Cc2c(ccc3c2O[C@@H]2COc4cc(OC)c(OC)cc4[C@@H]2C3=O)O1` [rotenone], the “Spare respiratory capacity (SRC)” value in the series on SH-SY5Y APPSWE cells is reported as “did not improve SRC”. Moreover, in the series with MC65 Tet-On cells [1] (32 nM rotenone, within 30 min), the “Reduction of OCR” value was found to be 50%. In the series on MC65 Tet-On cells [1] (kinetic injection), the Effect on respiration result is “immediately blocked respiration”. Further, the “mtCI inhibition (in words)” value in series [2] was “complete inhibition; also recorded: completely inhibits”. In addition, the “Protection against Aβ toxicity” value in series [3] is listed as “did not protect”. Moreover, the Cytotoxicity result in the series with MC65 Tet-On cells [4] is “show no toxicity; also recorded: did not induce cell death”.
